The values below come from ChEMBL document CHEMBL3813689, “Discovery of Potent Benzofuran-Derived Diapophytoene Desaturase (CrtN) Inhibitors with Enhanced Oral Bioavailability for the Treatment of Methicillin-Resistant Staphylococcus aureus (MRSA) Infections” (J Med Chem, 2016).

For data set [1], the system named is Staphylococcus aureus. Briefly: Sensitization of methicillin-resistant Staphylococcus aureus USA400 MW2 to immune clearance in human whole blood assessed as bacterial survival at 1 uM measured after 24 hrs (reference value: 10.2%). It counts as functional.
In data set [2] the test system is Staphylococcus aureus. Nature of the data set: Sensitization of methicillin-resistant Staphylococcus aureus Mu50 to immune clearance in human whole blood assessed as bacterial survival at 1 uM measured after 24 hrs (reference value: 16.1%). It counts as functional.
For data set [3], the system named is Staphylococcus aureus. Nature of the data set: Sensitization of methicillin-resistant Staphylococcus aureus USA300 LAC to H2O2 assessed as bacterial survival at 1 uM measured after 24 hrs (reference value: 14.2%). It counts as functional.
For data set [4], the system named is Staphylococcus aureus. Nature of the data set: Sensitization of methicillin-resistant Staphylococcus aureus Mu50 to H2O2 assessed as bacterial survival at 1 uM measured after 24 hrs (reference value: 25.3%). It counts as functional. The conditions noted are these: Mu50, 24 h.
In data set [5] the test system is Staphylococcus aureus. Briefly: Inhibition of staphyloxanthin pigment formation in methicillin-resistant Staphylococcus aureus USA400 MW2 after 48 hrs by spectrophotometric method. It counts as functional, organism-based. The following applies: MW2, 48 h. Summed up: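 MRSA grown in 4 mL TSB with 40 µL compound (2-fold serial dilutions from 20 mM DMSO stock) at 37 °C for 48 h, triplicate. Cells washed twice in PBS, pigment extracted with methanol, OD450 measured; IC50 from dose-response fit.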

In data set [6] the test system is Staphylococcus aureus. Briefly: Suppression in growth of methicillin-resistant Staphylococcus aureus USA400 MW2 at 0.05 mM measured after overnight incubation by spectrophotometric method. It counts as organism-based. The conditions noted are these: 50 µM. Summed up:
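Compound from 20 mM DMSO stock diluted in TSB to final 0.2 or 0.05 mM; DMSO growth controls; paraffin overlay. Overnight cultures inoculated to final OD600 ≈ 0.05; incubated at 37 °C overnight with OD600 read every 30 min.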

Data set [7] deals with Staphylococcus aureus. Briefly: Sensitization of Staphylococcus aureus Newman to immune clearance in human whole blood assessed as reduction in bacterial survival at 1 uM […] relative to control. It counts as functional.
In data set [8] the test system is Staphylococcus aureus. Nature of the data set: Sensitization of Staphylococcus aureus USA300 LAC to immune clearance in human whole blood assessed as reduction in bacterial survival at 1 uM […] relative to control. It counts as functional.
The test system of data set [9] is Staphylococcus aureus. Nature of the data set: Sensitization of methicillin-resistant Staphylococcus aureus USA300 LAC to H2O2 assessed as reduction in bacterial survival at 1 uM measured after 24 hrs relative to control. It counts as functional. An outline of the steps:
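Strains grown 24 h in TSB with or without inhibitor, washed twice in PBS, then diluted to 4 × 10^6 CFU per 250 µL reaction. H2O2 added to a final 1.5%. Tubes sealed and held 30 min at 37 °C. Reaction stopped with 1000 U/mL catalase. Survivors counted as CFU by serial dilution on TSA plates and compared with untreated (mock) bacteria.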

Data set [10] concerns Staphylococcus aureus. Briefly: Antibacterial activity against Staphylococcus aureus Newman infected Balb/c mouse assessed as reduction of bacterial survival in kidney at 5.2 mg, ip bid administered for 4.5 days followed by bacterial infection measured after 5 days. It counts as functional. Summed up:
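Female BALB/c mice, 6–8 weeks, dosed ip with compound in sterile water once and every 12 h for 108 h; water vehicle controls. Challenged 12 h after first dose with 1 × 10^7 CFU Newman by retro-orbital injection. Kidneys and hearts homogenised in PBS/0.1% Triton X-100 and plated on TSA for CFU. n = 13 mice; two-tailed Mann-Whitney.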

As usually defined, the IC50 is the point on the concentration scale where inhibition reaches its midpoint. As to `CN(C/C=C/c1ccc(C(F)(F)F)cc1)Cc1cccc2ccoc12.Cl`, the survival at 1 µM with Staphylococcus aureus [1] came out at 1.3%; in the data set with Staphylococcus aureus [2], 3%; in the data set with Staphylococcus aureus [3], 0.7%; with Staphylococcus aureus [4], 4.3%. In the data set with Staphylococcus aureus [5], this compound registered an IC50 of 5.45 nM. Also, the Activity result in the data set on Staphylococcus aureus [6] is “Non-toxic”; with Staphylococcus aureus [10], 0.85 deltalog10CFU. The “fold change (FC)” value in the data set with Staphylococcus aureus [7] was 33; in the data set on Staphylococcus aureus [8], 10; in the data set with Staphylococcus aureus [9], 20.
